Compounds with a hit are over-represented: about 4.1% of the library has one in this group of screens.
KCNK9 block: human KCNK9 channel inhibition. HEK293 KCNK9, FluxOR thallium flux fluorescence; stronger effect = lower value. B-score at 10 µM. hit rate 1.2% among 310,000. AID 488922;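 active = ratio B-score over 3 SD below the library mean, with starting fluorescence within 5 SD of its mean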;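 note: negative B-score means less thallium flux so channel inhibition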
KCNQ1 pot: potentiators or activators of human KCNQ1 potassium channel | P51787 | CHO-K1 KCNQ1, thallium flux FluxOR fluorescence; stronger effect = higher value | B-score at 10 µM | hit rate 0.35% among 310,000 | AID 2648;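 active = fluorescence ratio B-score, a plate-corrected score, at least three library SD, with initial intensity B-score within 5 SD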
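Material: CHO-K1 cells stably expressing KCNQ1. Medium: assay buffer for compound exposure, DMSO matched across wells. Reagent: K+/Tl+ depolarizing stimulus. Compound dosing: single-concentration screen. Times: 37 °C overnight plating, 90-min dark dye load, 20-min compound pretreatment. Technique: FluxOR Tl+ flux fluorescence.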
Cl transport mod: modulates chloride dependent transport by human KCC2 | Q9H2X9 | KCC2 cells, thallium flux FluoZin-2 fluorescence | B-score of Tl+ flux slope (higher = more flux/activation; lower = inhibition) at 10 µM | hit rate 2.2% among 190,000;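 active = thallium flux slope and its plate-corrected score both differing from the plate sample mean at a set confidence after two filtering rounds, in either direction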;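 note: slope of fluorescence scaled to starting intensity during 10 to 20 s after thallium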
KCNK3 inh: human KCNK3 channel inhibition, primary screen; O14649; CHO-KCNK3 thallium flux, FluxOR fluorescence; stronger effect = lower value; B-score at 10 µM; hit rate 0.84% among 340,000;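 active = B-score under library mean minus 4 SD, starting fluorescence ratio at most library mean plus 5 SD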;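 note: more negative B-score means stronger inhibition of thallium flux through KCNK3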
KCNQ1 block: inhibitors of human KCNQ1 potassium channel | B-score at 10 µM | hit rate 1.3% among 310,000 | CHO-K1 KCNQ1, FluxOR thallium flux fluorescence; stronger effect = higher value | AID 2642;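 active = compounds whose thallium flux B-score, printed positive for inhibition, exceeds three library SD while starting fluorescence stays within three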;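 note: channel opened by potassium depolarization with thallium stimulus after 20 min compound exposure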
hERG protect: compounds protecting human hERG from proarrhythmic drug block; hit rate 0.51% among 310,000; activation (rescue from dofetilide block), less the hit threshold, % at 10 µM; CHO-hERG, FluxOR thallium flux, dofetilide IC70 present;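 active = activation above the mean of controls blocked by dofetilide plus 5 SD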;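 note: thallium influx through hERG after potassium depolarization seen as dye fluorescence rise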
KCNK9 block conf: human KCNK9 inhibitor confirmation; shares compounds with KCNK9 block; inhibition, % at 10 µM; hit rate 43% among 4,900; HEK293 KCNK9 cells, FluxOR thallium flux fluorescence;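 active = thallium signal inhibited by more than 5 SD of the compound-free buffer control wells, on both duplicate plates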;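 note: 0% = assay buffer control wells without compound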
Kir21 sel: mouse Kir2.1 off-target activity of KCNK9 modulators | shares compounds with KCNK9 block | Kir2.1 cells, FluxOR thallium flux fluorescence | inhibition, % at 10 µM | hit rate 4% among 4,900;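 active = thallium signal drop more than 5 SD beyond the mean of the no-compound control wells, seen in both duplicate plates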;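 note: signal is fluorescence rise after thallium addition divided by baseline fluorescence; plate controls were assay buffer only for no effect and full block by chlorpromazine control for full effect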
KCNK9 uninduced: non-induced cell nonspecific activity of KCNK9 modulators; hit rate 40% among 4,900; inhibition, % at 10 µM; non-induced KCNK9-HEK293, FluxOR thallium flux; shares compounds with KCNK9 block;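 active = thallium signal drop beyond 5 SD of the untreated control mean, on both duplicate plates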;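 note: plate controls were buffer only IC0 wells for no effect and SID17386958 at its maximal inhibitory level for full effect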
* = called active by the depositor; i = inactive; x = no result given.

SMILES | KCNK9 block | KCNQ1 pot | Cl transport mod | KCNK3 inh | KCNQ1 block | hERG protect | KCNK9 block conf | Kir21 sel | KCNK9 uninduced
O=[N+]([O-])c1ccc(-c2cnc(SCc3ccccc3Cl)[nH]2)cc1 | i | i | 0.162 | i | i | -5.6 | x | x | x
c1ccc(CSc2nc3ccccc3[nH]2)cc1 | i | i | -0.194 | i | i | -3.4 | x | x | x
O=C(CSc1nc(CCC2CCCC2)nc2ccccc12)NCc1ccc2c(c1)OCO2 | -13* | i | 21.3* | i | i | -7.8 | 47.0%* | i | i
CCOC(=O)C1=C(C)N=C2SC(CC)C(=O)N2C1c1cccc(F)c1 (stereo not drawn) | -11.6* | i | x | i | i | -11.7 | 35.5%* | i | 34.0%*
O=C(CCOc1ccccc1)Nc1ccnn1C1CCN(C(=O)CCC(F)(F)F)CC1 | i | i | x | i | i | -6.1 | x | x | x
Cc1cc(C)n(-c2nc3ccccc3nc2N2CCN(C(=O)c3ccccc3)CC2)n1 | i | i | 0.39 | i | i | -7.7 | i | i | i
COc1ccc(Cl)cc1Nc1ncnc2sc(C)c(S(=O)(=O)N3CCC(C)CC3)c12 | -9.74* | i | -1.67 | i | i | -11.1 | 47.5%* | i | 34.0%*
COc1ccccc1N1CCN(C2CCCN(S(=O)(=O)c3cccc(Cl)c3)C2)CC1 (stereo not drawn) | i | i | x | i | i | -12.1 | i | i | i
O=C(/C=C/c1ccccc1Cl)N(c1ccccn1)C1CCCCC1 | -12.2* | i | -1.17 | i | i | -7.1 | 58.0%* | i | 32.0%*
CCOC(=O)c1ccccc1NC(=S)N1CCC(C)CC1 | i | i | 1.06 | i | i | -5.8 | x | x | x
CS(=O)(=O)N(Cc1ccccc1)c1ccc(C(=O)Nc2ccccc2C(=O)O)cc1 | i | i | x | i | i | -10.1 | x | x | x
CCCCOc1cccc(C(=O)Nc2ccc(S(=O)(=O)Nc3cc(C)on3)cc2)c1 | i | i | x | i | i | -8.1 | x | x | x
Cc1cccc(COCC(Cc2ccccc2)N2CCN(C(=O)c3cccc(C)c3)CCC2=O)c1 (stereo not drawn) | i | i | -1.7 | i | i | -13.4 | i | i | i
C=CCn1c(SCc2cc(C(C)=O)ccc2OCC)nc2ccccc2c1=O | -12.9* | i | -0.247 | i | i | -5.5 | 66.0%* | i | 43.0%*
CCOc1ccc(-c2c(C(=O)N/N=C/c3c[nH]c4ccccc34)nnn2-c2nonc2N)cc1 | i | i | x | i | i | -6.2 | x | x | x

Screening data (PubChem BioAssay)
